The source made the active and inactive calls. The calls are words filed in the database; no cut-off is given here.
Assays:
[1] = molecular target: Free fatty acid receptor 1 (Mus musculus) (UniProt Q76JU9); experiment: Agonist activity at mouse GPR40 expressed in HEK293 cells assessed as increase in intracellular calcium level after 5 mins by FLUO-4-AM dye-based FLIPR assay relative to control; assay type: functional, cell-based
Method in brief: (§1)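 HEK293s cells stably expressing mouse GPR40 were seeded 24 h before assay and loaded for 1 h with calcium 3/Fluo-4 AM in HBSS, 20 mM HEPES, 0.01% BSA, 2.5 mM probenecid, pH 7.4. FLIPR Tetra took 10 baseline reads, then read for 5 min after addition. Runs were in duplicate, 9 points, 100 μM to 7 nM final, as % of maximal eladic acid control.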

[2] = molecular target: Free fatty acid receptor 1 (Mus musculus, UniProt Q76JU9); experiment: Agonist activity at mouse GPR40 expressed in HEK293 cells assessed as increase in intracellular calcium level after 5 mins by FLUO-4-AM dye-based FLIPR assay; assay type: functional, cell-based; method in brief: as §1
[3] = molecular target: T1, Free fatty acid receptor 4 (Homo sapiens, UniProt Q5NUL3); experiment: Agonist activity at human GPR120 expressed in CHO-FlpIn cells after 15 mins by DMR assay; assay type: cell-based
T1 sequence (Q5NUL3 whole entry): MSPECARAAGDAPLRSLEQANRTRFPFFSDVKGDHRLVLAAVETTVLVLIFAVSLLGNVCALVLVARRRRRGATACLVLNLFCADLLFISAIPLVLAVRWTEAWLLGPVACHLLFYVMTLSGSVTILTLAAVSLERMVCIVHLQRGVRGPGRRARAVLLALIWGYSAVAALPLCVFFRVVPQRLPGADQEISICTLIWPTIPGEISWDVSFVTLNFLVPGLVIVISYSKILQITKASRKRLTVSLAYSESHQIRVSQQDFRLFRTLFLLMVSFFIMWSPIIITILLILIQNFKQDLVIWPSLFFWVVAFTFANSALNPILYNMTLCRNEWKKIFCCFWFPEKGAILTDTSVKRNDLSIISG
Method in brief: (§2)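 Cryopreserved CHO FlpIn cells stably expressing human or mouse GPR120 were seeded 48 h before assay, serum-starved for 24 h, then held 2 h in HBSS/20 mM HEPES/0.01% BSA (pH 7.4) with 0.5% DMSO. DMR was read over a 10 min baseline and for 15 min after addition. Runs were in duplicate, 10 points, 16 μM to 0.8 nM final, as % of maximal control agonist.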

[4] = molecular target: T2, Free fatty acid receptor 4 (Homo sapiens) (UniProt Q5NUL3); experiment: Agonist activity at human GPR120 expressed in CHO-FlpIn cells after 15 mins by DMR assay relative to control; assay type: cell-based; method in brief: as §2
T2 sequence (whole entry): T1 sequence (Q5NUL3 whole entry)

[5] = molecular target: T3, Free fatty acid receptor 4 (Mus musculus, UniProt Q7TMA4); experiment: Agonist activity at mouse GPR120 expressed in CHO-FlpIn cells after 15 mins by DMR assay; assay type: cell-based; method in brief: as §2
T3 sequence (Q7TMA4 whole entry): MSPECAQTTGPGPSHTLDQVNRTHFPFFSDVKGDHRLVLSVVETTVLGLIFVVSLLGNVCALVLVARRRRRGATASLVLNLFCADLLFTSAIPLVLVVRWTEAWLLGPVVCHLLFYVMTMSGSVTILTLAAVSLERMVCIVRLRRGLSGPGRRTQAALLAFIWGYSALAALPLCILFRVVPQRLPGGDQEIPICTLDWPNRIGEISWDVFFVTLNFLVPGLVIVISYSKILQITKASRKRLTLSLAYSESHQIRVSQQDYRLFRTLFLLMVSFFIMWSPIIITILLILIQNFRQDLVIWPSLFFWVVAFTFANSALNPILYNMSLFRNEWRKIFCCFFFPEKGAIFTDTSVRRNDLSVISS

[6] = molecular target: T4, Free fatty acid receptor 4 (Mus musculus) (UniProt Q7TMA4); experiment: Agonist activity at mouse GPR120 expressed in CHO-FlpIn cells after 15 mins by DMR assay relative to control; assay type: cell-based; method in brief: as §2
T4 sequence (whole entry): T3 sequence (Q7TMA4 whole entry)

[7] = Octanol-buffer partition coefficient, log D of the compound at pH 7.4 after 30 mins by LC-UV based shake-flask method
[8] = Cmax in mouse at 5 mg/kg administered through oral gavage after 24 hrs; assay type: ADME, organism-based; parameters: dose 5 mg/kg, route oral; settings: in vivo
[9] = Oral bioavailability in mouse at 5 mg/kg after 24 hrs; assay type: ADME, organism-based; settings: in vivo
[10] = Volume of distribution at steady state in mouse at 2.5 mg/kg, iv after 24 hrs; assay type: ADME, organism-based; settings: in vivo, read-out: Vdss
[11] = Ratio of drug level in mouse brain to blood at 5 mg/kg administered through oral gavage after 2 hrs; assay type: ADME, organism-based
[12] = Clearance in mouse at 2.5 mg/kg, iv after 24 hrs; assay type: ADME, organism-based; settings: in vivo
[13] = Protein binding in mouse plasma assessed as unbound fraction after 24 hrs by equilibrium dialysis; assay type: ADME, cell-free
Mus musculus = experiment: Antidiabetic activity in GPR120 knockout mouse assessed as reduction in glucose excursion at 100 mg/kg administered through oral gavage 30 mins prior to glucose challenge measured after 90 mins by OGTT; assay type: functional, organism-based
Method in brief: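 OGTT used in-house C57BL/6J mice aged 10–11 weeks. GPR120 knockout and wild-type controls were bred in house, back-crossed onto C57BL/6J, and used at 9–10 weeks. Compound was given as a suspension: a concentrated stock was made at rt the day before and diluted on study day to the dosing concentrations.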

[14] = Ratio of unbound drug level in wild-type mouse brain to blood at 100 mg/kg administered through oral gavage 30 mins prior to glucose challenge measured after 90 mins; settings: brain
[15] = Ratio of unbound drug level in mouse brain to blood at 5 mg/kg administered through oral gavage after 2 hrs; settings: brain

Free fatty acid receptor 1, sequence (Q76JU9 whole entry): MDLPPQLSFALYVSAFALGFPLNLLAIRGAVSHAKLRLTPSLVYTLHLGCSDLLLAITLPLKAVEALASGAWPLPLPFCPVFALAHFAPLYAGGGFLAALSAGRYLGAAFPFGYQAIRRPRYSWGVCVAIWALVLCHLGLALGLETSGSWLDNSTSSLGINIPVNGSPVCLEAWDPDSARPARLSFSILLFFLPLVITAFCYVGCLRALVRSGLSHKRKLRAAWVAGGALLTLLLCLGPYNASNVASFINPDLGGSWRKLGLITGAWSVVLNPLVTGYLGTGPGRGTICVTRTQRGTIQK
Free fatty acid receptor 1 (Mus musculus), sequence (Q76JU9 whole entry): as above

Row | Efficacy [1] | EC50 [2] | EC50 [3] | Efficacy [4] | logD at 0.5 h [7] | SMILES | also measured
1 | 81% | 19000 nM | > 17000 nM | 9% | – | Cc1nn(-c2ccccn2)c2cc(-c3ccc([C@H]4C[C@H]4C(=O)O)cc3)ccc12 (racemic) | –
2 | 95% | 1400 nM | 640 nM | 107% | – | Cc1nn(-c2ccccn2)c2cc(-c3ccc(CCC(=O)O)cc3)ccc12 | –
3 | 31% | 3800 nM | 4000 nM | 100% | – | C[C@@H](Cc1ccc(-c2ccc3cnn(-c4ccccn4)c3c2)cc1)C(=O)O | –
4 | – | > 100000 nM | 690 nM | – | – | Cc1nn(-c2ccccn2)c2cc(-c3ccc([C@H]4C[C@@H]4C(=O)O)cc3)ccc12 [listing 1 of 2 here] | –
5 | 14% | > 100000 nM | 520 nM | 88% | 4.2 | Cc1ccc(-n2nc(C)c3c(F)cc(-c4ccc([C@H]5C[C@@H]5C(=O)O)cc4)cc32)cc1 | EC50 [5]: 540 nM; Efficacy [6]: 112%
6 | 6% | – | – | 87% | – | Cc1nn(-c2ccccn2)c2cc(-c3ccc([C@H]4C[C@@H]4C(=O)O)cc3)ccc12 (racemic) [listing 1 of 2 here] | –
7 | – | – | > 17000 nM | 8% | – | Cc1nn(-c2ccccn2)c2cc(-c3ccc(CC(=O)O)cc3)ccc12 | –
8 | 81% | 1300 nM | > 17000 nM | 2% | – | O=C(O)CCc1ccc(-c2ccc3c(OCc4ccccc4)nn(-c4ccccn4)c3c2)cc1 | –
9 | 10% | – | – | 95% | – | Cc1nn(-c2ccccn2)c2cc(-c3ccc([C@H]4C[C@@H]4C(=O)O)cc3)ccc12 [listing 2 of 2 here] | –
10 | 62% | 8200 nM | 720 nM | 82% | 2.4 | COc1cc(CCC(=O)O)ccc1-c1ccc2c(C)nn(-c3ccccn3)c2c1 | –
11 | 93% | 1100 nM | 760 nM | 75% | 3.3 | CCc1nn(-c2ccccn2)c2cc(-c3ccc(CCC(=O)O)cc3)ccc12 | –
12 | 50% | 61000 nM | 12000 nM | 28% | – | Cc1nn(-c2ccccn2)c2cc(-c3ccc(C(C)CC(=O)O)cc3)ncc12 (configuration not stated) | –
13 | 82% | 2600 nM | 4600 nM | 70% | 2.6 | Cc1cc(-c2ccc(CCC(=O)O)cc2)cc2c1cnn2-c1ccccn1 | –
14 | – | > 100000 nM | 850 nM | – | – | Cc1nn(-c2ccccn2)c2cc(-c3ccc([C@H]4C[C@@H]4C(=O)O)cc3)ccc12 (racemic) [listing 2 of 2 here] | –
15 | 11% | > 100000 nM | 78 nM | 115% | > 4.2 | COc1nn(-c2ccc(C)cc2)c2cc(-c3ccc([C@H]4C[C@@H]4C(=O)O)cc3)cc(F)c12 | EC50 [5]: 17 nM; Cmax [8]: 5 µM; Efficacy [6]: 176%; bioavailability [9]: 19%; Vd [10]: 0.7 L/kg; Kp at 2 h [11]: 0.44; clearance [12]: 0.4 mL/min/kg; fraction unbound at 24 h [13]: 0.0011
16 | 126% | 2600 nM | 470 nM | 100% | 2.8 | O=C(O)CCc1ccc(-c2cc(F)c3cnn(-c4ccccn4)c3c2)cc1 | –

Row | Efficacy [1] | EC50 [2] | EC50 [3] | Efficacy [4] | logD at 0.5 h [7] | SMILES | also measured
17 | 117% | 2100 nM | 260 nM | 128% | – | Cc1nn(-c2ccccn2)c2cc(-c3ccc(CCCC(=O)O)cc3)ccc12 | –
18 | 96% | 2600 nM | 250 nM | 122% | 3.3 | COc1nn(-c2ccccn2)c2cc(-c3ccc(CCC(=O)O)cc3)ccc12 | –
19 | 2% | > 100000 nM | > 17000 nM | 26% | – | Cc1nn(-c2ccccn2)c2cc(-c3ccc([C@@H]4C[C@H]4C(=O)O)cc3)ccc12 | –
20 | 86% | 9200 nM | 2600 nM | 78% | 1.6 | Cc1nn(-c2ccccn2)c2cc(-c3ccc(CCC(=O)O)cc3)ncc12 | –
21 | 0% | > 100000 nM | > 17000 nM | 28% | – | Cc1nn(-c2ccccn2)c2cc(-c3cccc(CCC(=O)O)c3)ccc12 | –
22 | 47% | 6100 nM | 2400 nM | 80% | 2.2 | Cc1nn(-c2ccccn2)c2cc(-c3ccc(CCC(=O)O)cc3C#N)ccc12 | –
23 | 12% | > 100000 nM | 900 nM | 76% | 2.6 | Cc1ccc(-n2nc(C)c3cnc(-c4ccc([C@H]5C[C@@H]5C(=O)O)cc4)cc32)cc1 | EC50 [5]: 640 nM; Efficacy [6]: 99%
24 | 124% | 2000 nM | 4800 nM | 87% | 3 | N#Cc1nn(-c2ccccn2)c2cc(-c3ccc(CCC(=O)O)cc3)ccc12 | –
25 | 106% | 4500 nM | 990 nM | 114% | 2.4 | O=C(O)CCc1ccc(-c2ccc3cnn(-c4ccccn4)c3c2)cc1 | –
26 | – | – | > 17000 nM | 3% | – | Cc1nn(-c2ccccn2)c2cc(-c3cccc(CC(=O)O)c3)ccc12 | –
27 | 113% | 19000 nM | 2000 nM | 78% | 2.2 | N#Cc1cc(-c2ccc(CCC(=O)O)cc2)cc2c1cnn2-c1ccccn1 | –
28 | 18% | > 100000 nM | 4300 nM | 88% | – | C[C@H](Cc1ccc(-c2ccc3cnn(-c4ccccn4)c3c2)cc1)C(=O)O | –
29 | 18% | > 100000 nM | 4100 nM | 79% | – | Cc1nn(-c2ccccn2)c2cc(-c3ccc(CC(C)(C)C(=O)O)cc3)ccc12 | –
30 | 105% | 1500 nM | 600 nM | 113% | 2.9 | Cc1nn(-c2ccccn2)c2cc(-c3ccc(CCC(=O)O)cc3F)ccc12 | –
31 | 102% | 1200 nM | 710 nM | 113% | 3.3 | Cc1nn(-c2ccccn2)c2cc(-c3ccc(CCC(=O)O)cc3Cl)ccc12 | –

Row | SMILES | Efficacy [1] | EC50 [2] | EC50 [3] | Efficacy [4] | logD at 0.5 h [7] | also measured
32 | Cc1ccc(-n2nc(C)c3ccc(-c4ccc([C@H]5C[C@@H]5C(=O)O)cc4)cc32)cc1 | 1% | – | – | 100% | – | EC50 [5]: 510 nM; Cmax [8]: 7.9 µM; Efficacy [6]: 91%; bioavailability [9]: 136%; Vd [10]: 1.2 L/kg; Activity (Mus musculus): inactive; Kp at 2 h [11]: 0.82; clearance [12]: 9.6 mL/min/kg; fraction unbound at 24 h [13]: 0.0049; Kp uu at 1.5 h [14]: 0.27; Kp uu at 2 h [15]: 0.22
